Measured values published in ChEMBL document CHEMBL1255376, “Comparative surveillance study of telavancin activity against recently collected gram-positive clinical isolates from across the United States” (2008).
In brackets after ≈: the same amount, converted by molar mass.

Tests used:
Type in all cases: functional
Enterococcus faecalis [1] = experiment: Antibacterial activity against vancomycin-susceptible Enterococcus faecalis clinical isolate by broth microdilution method
In short: (§1)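 MICs by CLSI broth microdilution in frozen trays pre-loaded with serial dilutions of each agent. Quality-control strains run in parallel: E. faecalis ATCC 29212 and ATCC 51299, S. aureus ATCC 29213, S. pneumoniae ATCC 49619. Comparator susceptibility categories follow CLSI breakpoints. Methicillin resistance in staphylococci assigned from the oxacillin MIC.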

Enterococcus faecalis [2] = experiment: Antibacterial activity against vancomycin- and teichoplanin-nonsusceptible Enterococcus faecalis clinical isolate by broth microdilution method; in short: as §1
Enterococcus faecalis [3] = experiment: Antibacterial activity against vancomycin-resistant and teichoplanin-susceptible Enterococcus faecalis clinical isolate by broth microdilution method; in short: as §1
Enterococcus faecium [4] = experiment: Antibacterial activity against vancomycin-susceptible Enterococcus faecium clinical isolate by broth microdilution method
In short: (§2)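 MIC by CLSI broth microdilution in frozen microtiter trays holding serial dilutions of each agent, prepared from standard laboratory powders. E. faecalis ATCC 29212 and ATCC 51299, S. aureus ATCC 29213 and S. pneumoniae ATCC 49619 run in parallel as quality-control strains. Comparator susceptibility interpreted with CLSI breakpoints.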

Enterococcus faecium [5] = experiment: Antibacterial activity against vancomycin- and teichoplanin-nonsusceptible Enterococcus faecium clinical isolate by broth microdilution method; in short: as §1
Enterococcus faecium [6] = experiment: Antibacterial activity against vancomycin-resistant and teichoplanin-susceptible Enterococcus faecium clinical isolate by broth microdilution method; in short: as §1
Streptococcus pyogenes = experiment: Antibacterial activity against Streptococcus pyogenes clinical isolate by broth microdilution method; in short: as §2
Streptococcus agalactiae = experiment: Antibacterial activity against Streptococcus agalactiae clinical isolate by broth microdilution method; in short: as §2
[7] = Antibacterial activity against Streptococcus sp. Group C clinical isolate by broth microdilution method; in short: as §2
Streptococcus sp. [8] = experiment: Antibacterial activity against Streptococcus sp. Group F clinical isolate by broth microdilution method
In short: (§3)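 MIC by CLSI broth microdilution in frozen microtiter trays holding serial dilutions of each agent, prepared from standard laboratory powders. Comparator susceptibility interpreted with CLSI breakpoints.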

[9] = Antibacterial activity against Streptococcus sp. Group G clinical isolate by broth microdilution method; in short: as §2
Streptococcus equinus = experiment: Antibacterial activity against Streptococcus bovis clinical isolate by broth microdilution method; in short: as §2
[10] = system: Streptococcus constellatus; experiment: Antibacterial activity against Streptococcus constellatus clinical isolate by broth microdilution method; in short: as §2
[11] = system: Streptococcus intermedius; experiment: Antibacterial activity against Streptococcus intermedius clinical isolate by broth microdilution method; in short: as §2
Streptococcus mitis = experiment: Antibacterial activity against Streptococcus mitis clinical isolate by broth microdilution method; in short: as §2
Streptococcus oralis = experiment: Antibacterial activity against Streptococcus oralis clinical isolate by broth microdilution method; in short: as §2
Streptococcus sanguinis = experiment: Antibacterial activity against Streptococcus sanguinis clinical isolate by broth microdilution method; in short: as §2
Streptococcus sp. [12] = experiment: Antibacterial activity against Streptococcus sp. clinical isolate by broth microdilution method; in short: as §3
Streptococcus pneumoniae [13] = experiment: Antibacterial activity against penicillin susceptible Streptococcus pneumoniae clinical isolate by broth microdilution method; in short: as §1
Streptococcus pneumoniae [14] = experiment: Antibacterial activity against penicillin intermediate Streptococcus pneumoniae clinical isolate by broth microdilution method; in short: as §1
Streptococcus pneumoniae [15] = experiment: Antibacterial activity against penicillin resistant Streptococcus pneumoniae clinical isolate by broth microdilution method; in short: as §1

SMILES: CC1(C)S[C@@H]2[C@H](NC(=O)[C@H](N)c3ccccc3)C(=O)N2[C@H]1C(=O)O [AMPICILLIN]
- MIC50 (Enterococcus faecalis [1]): 1 µg/mL (≈ 2.86 µM)
- MIC90 (Enterococcus faecalis [1]): 1 µg/mL (≈ 2.86 µM)
- MIC50 (Enterococcus faecalis [2]): 1 µg/mL (≈ 2.86 µM)
- MIC90 (Enterococcus faecalis [2]): 2 µg/mL (≈ 5.72 µM)
- MIC (Enterococcus faecalis [3]): 0.5 µg/mL (≈ 1.43 µM)
- MIC50 (Enterococcus faecium [4]): 128 µg/mL (≈ 366 µM)
- MIC90 (Enterococcus faecium [4]): > 128 µg/mL
- MIC50 (Enterococcus faecium [5]): 128 µg/mL (≈ 366 µM)
- MIC90 (Enterococcus faecium [5]): > 128 µg/mL
- MIC50 (Enterococcus faecium [6]): 128 µg/mL (≈ 366 µM)

SMILES: C[C@H]1COc2c(N3CCN(C)CC3)c(F)cc3c(=O)c(C(=O)O)cn1c23.C[C@H]1COc2c(N3CCN(C)CC3)c(F)cc3c(=O)c(C(=O)O)cn1c23.O [LEVOFLOXACIN]
- MIC50 (Streptococcus pyogenes): 0.5 µg/mL
- MIC90 (Streptococcus pyogenes): 1 µg/mL
- MIC50 (Streptococcus agalactiae): 0.5 µg/mL
- MIC90 (Streptococcus agalactiae): 1 µg/mL
- MIC50 [7]: 0.5 µg/mL
- MIC90 [7]: 0.5 µg/mL
- MIC50 (Streptococcus sp. [8]): 0.5 µg/mL
- MIC90 (Streptococcus sp. [8]): 0.5 µg/mL
- MIC50 [9]: 0.5 µg/mL
- MIC90 [9]: 0.5 µg/mL
- MIC50 (Streptococcus equinus): 0.5 µg/mL
- MIC90 (Streptococcus equinus): 1 µg/mL
- MIC50 [10]: 0.5 µg/mL
- MIC90 [10]: 1 µg/mL
- MIC50 [11]: 0.5 µg/mL
- MIC90 [11]: 1 µg/mL
- MIC50 (Streptococcus mitis): 0.5 µg/mL
- MIC90 (Streptococcus mitis): 1 µg/mL
- MIC50 (Streptococcus oralis): 0.5 µg/mL
- MIC90 (Streptococcus oralis): 1 µg/mL
- MIC50 (Streptococcus sanguinis): 0.5 µg/mL
- MIC90 (Streptococcus sanguinis): 1 µg/mL
- MIC50 (Streptococcus sp. [12]): 0.5 µg/mL
- MIC90 (Streptococcus sp. [12]): 1 µg/mL
- MIC50 (Streptococcus pneumoniae [13]): 1 µg/mL
- MIC90 (Streptococcus pneumoniae [13]): 1 µg/mL
- MIC50 (Streptococcus pneumoniae [14]): 0.5 µg/mL
- MIC90 (Streptococcus pneumoniae [14]): 1 µg/mL
- MIC50 (Streptococcus pneumoniae [15]): 0.5 µg/mL
- MIC90 (Streptococcus pneumoniae [15]): 1 µg/mL
